The subject of assay [1] is PC-12. Put plainly: Upregulation of GR expression in MPP+ induced rat PC-12 cells at 100 nM pretreated with compound for 24 hrs followed by MPP+ stimulation and measured after 6 hrs. The following applies: time 30.0 hrs. Format: functional, cell-based. In short, it runs like this:
(§1)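 PC12 cells pretreated 24 h with compound, then exposed to 25 μM MPP+ for 6 h. mRNA quantified by real-time PCR (95 °C 3 min, then 40 cycles of 95 °C 10 s and 62 °C 30 s), samples in triplicate. Values normalized to β-actin, expressed as 2^-ΔΔCt with untreated cells set to 1.0. n = 3.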

The test system of assay [2] is PC-12. Put plainly: Upregulation of Gpx expression in MPP+ induced rat PC-12 cells at 100 nM pretreated with compound for 24 hrs followed by MPP+ stimulation and measured after 6 hrs. The assay is classed as functional, cell-based. The following applies: time 30.0 hrs. The essentials:
as §1

Active and inactive are the calls of the source. The rule behind the calls is not given here.

On to `C#CCSC[C@H]1NC(=O)[C@H](Cc2ccc(OC(C)=O)c(OC(C)=O)c2)NC1=O`, for which the outcome in assay [1] and in assay [2] was Active.

The values above are taken from ChEMBL document CHEMBL5352422, “Development of l-Dopa-containing diketopiperazines as blood-brain barrier shuttle” (Eur J Med Chem, 2022).
